Assay results as given in ChEMBL document CHEMBL3232920, “Targeting carnitine biosynthesis: discovery of new inhibitors against γ-butyrobetaine hydroxylase” (J Med Chem, 2014).

Target: T1, Gamma-butyrobetaine dioxygenase (Homo sapiens, UniProt O75936)
T1 sequence (O75936 whole entry): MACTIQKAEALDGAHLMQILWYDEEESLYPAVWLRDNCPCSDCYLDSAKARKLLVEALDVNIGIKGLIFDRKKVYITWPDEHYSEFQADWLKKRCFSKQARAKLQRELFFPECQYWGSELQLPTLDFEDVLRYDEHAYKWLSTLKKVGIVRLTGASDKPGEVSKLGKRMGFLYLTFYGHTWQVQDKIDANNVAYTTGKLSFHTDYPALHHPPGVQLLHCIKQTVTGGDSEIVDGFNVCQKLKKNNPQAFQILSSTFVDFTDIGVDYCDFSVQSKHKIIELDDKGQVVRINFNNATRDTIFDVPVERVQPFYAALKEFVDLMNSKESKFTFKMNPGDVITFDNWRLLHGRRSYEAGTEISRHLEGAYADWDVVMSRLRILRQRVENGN
Assay: Binding affinity to purified human BBOX by isothermal titration calorimetry analysis
How it was run: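 Human BBOX, purified and dialyzed, in 50 mM HEPES pH 7.4 with 100 mM KCl; cofactors and ligands dissolved in the same dialysate. N-oxalylglycine replaced 2-oxoglutarate and Ni(II) replaced Fe(II). Enzyme 26–75 μM per subunit. ITC at 25 °C: 0.2 μL first injection (discarded), then 19 × 2.0 μL. Dilution heats subtracted, low-c fitting, ≥3 repeats.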

| Kd | Structure (SMILES) |
| --- | --- |
| 9.3 µM | CN(CCC(=O)[O-])[N+](C)(C)C |
| 4.1 µM | CC(CCC(=O)[O-])[N+](C)(C)C (stereo not given) |

Target: T2, Gamma-butyrobetaine dioxygenase (Homo sapiens) (UniProt O75936)
T2 sequence (whole entry): T1 sequence (O75936 whole entry)
Assay: Ratio of mildronate IC50 to compound IC50 for human recombinant BBOX

| Ratio IC50 | Structure (SMILES) |
| --- | --- |
| 3 | CN(CCC(=O)[O-])[N+](C)(C)C |
| 3 | CC(CCC(=O)[O-])[N+](C)(C)C (stereo not given) |
| 9 | C=C[N+](C)(C)NCCC(=O)[O-] |

Target: T1, Gamma-butyrobetaine dioxygenase
Assay: Inhibition of human recombinant BBOX expressed in Saccharomyces cerevisiae AH22 assessed as formation of carnitine from gamma-butyrobetaine preincubated for 15 mins measured after 30 mins by UPLC-MS/MS analysis
How it was run: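 His-tagged BBOX purified by Ni affinity, desalting and Mono Q; tag cut with TEV. Assay (0.2 mL) held 20 mM K phosphate pH 7.0, 20 mM KCl, 3 mM 2-oxoglutarate, 0.25 mM Fe(II), 10 mM ascorbate, catalase and 0.6 μg enzyme. Screen at 100 or 1000 μM, then 6–8 concentrations. GBB 200 μM added after preincubation, 37 °C; stopped with cold acetonitrile/methanol. Logistic-fit IC50, mean ± SD of three experiments.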

| Structure (SMILES) | IC50 |
| --- | --- |
| C#CC[N+](C)(C)NCCC(=O)O | 24 µM |
| CC[N+](C)(C)CCCS(=O)(=O)[O-] [ETHYL DIMETHYL AMMONIO PROPANE SULFONATE] | 6.7 µM |
| CC(C)[N+](C)(C)CCCC(=O)[O-] | 5.7 µM |
| C[N+](C)(CCCC(=O)[O-])C1CCCC1 | > 1000 µM |
| CC[N+](C)(CC)CCCC(=O)[O-] | 100 µM |
| C[N+](C)(CCCC(=O)[O-])CC1CC1 | > 1000 µM |
| C[N+](C)(C)C/C=C/C(=O)[O-] | 3.8 µM |
| C[N+](C)(C)CCCP(=O)(O)O | 0.1 µM |
| O=C(O)CCCN1CCCC1 | 1000 µM |
| CC[N+](C)(CC)NCCC(=O)O | > 1000 µM |
| C[N+](C)(CCN)NCCC(=O)[O-] | > 1000 µM |
| C[N+](C)(CCCC(=O)[O-])Cc1ccccc1 | > 1000 µM |
| CC[N+](C)(C)CCC[PH](=O)[O-] | 0.53 µM |
| C[N+](C)(C)CCCc1nnn[nH]1 | > 1000 µM |
| C=CC[N+](C)(C)CCCC(=O)[O-] | 2.7 µM |
| C[N+](C)(CCCl)NCCC(=O)O | 10.2 µM |

| Structure (SMILES) | IC50 |
| --- | --- |
| CCN(CCC(=O)[O-])[N+](C)(C)C | 2.8 µM |
| CC(CCC(=O)[O-])[N+](C)(C)C (stereo not given) | 343 µM |
| C#CC[N+](C)(C)CCCC(=O)[O-] | 1.4 µM |
| C[N+](C)(CCF)CCCC(=O)O | 0.61 µM |
| C[S+](C)CCCC(=O)[O-] | 388 µM |
| C[N+](C)(CCO)NCCC(=O)[O-] | 1000 µM |
| CC[N+](C)(C)N(C)CCC(=O)[O-] | 7.2 µM |
| C=C[N+](C)(C)NCCC(=O)[O-] | 6.8 µM |
| CCC[N+](C)(C)N(C)CCC(=O)[O-] | 3.1 µM |
| C[N+](C)(C)CC(Cl)CC(=O)O (stereo not given) | 459 µM |
| COC[N+](C)(C)CCCC(=O)[O-] | > 1000 µM |
| C[N+](C)(C)CCC[PH](=O)[O-] | 0.52 µM |
| C[N+](C)(C)NCCP(=O)(O)O | 117 µM |
| CCC[N+](C)(C)CCCC(=O)[O-] | > 1000 µM |
| CC[N+](C)(C)NCCC(=O)[O-] | 140 µM |
| C[N+](C)(CCCl)CCCC(=O)O | 0.26 µM |

Now from value to molecule:

| IC50 | Structure (SMILES) |
| --- | --- |
| 2.1 µM | C[N+](C)(CCCC(=O)[O-])C1CC1 |
| > 1000 µM | C[N+](C)(C)C1CCCC(C(=O)[O-])C1 (stereo not given) |
| 87 µM | C[N+](C)(C)NCCS(=O)(=O)[O-] |
| 0.09 µM | CN(CCC(=O)[O-])[N+](C)(C)C |
| 0.49 µM | C[N+]1(CCCC(=O)O)CCCC1 |
| 1.7 µM | C[N+](C)(C)CCCS(=O)(=O)[O-] |
| 127 µM | C=C[N+](C)(C)CCCC(=O)[O-] |
| > 1000 µM | C[N+](C)(C)CCCCC(=O)[O-] |
| > 1000 µM | C[N+](C)(CCCC(=O)[O-])CC1CCC1 |
| 268 µM | C[N+](C)(CCl)CCCC(=O)[O-] |
| 119 µM | C=CC[N+](C)(C)NCCC(=O)[O-] |
| 1000 µM | C[N+](C)(CCO)CCCC(=O)[O-] |
| 1000 µM | C[N+](C)(CI)CCCC(=O)[O-] |
| > 1000 µM | CCCC[N+](C)(C)CCCC(=O)[O-] |
| 3.3 µM | CC[N+](C)(C)CCCC(=O)[O-] |
| > 1000 µM | C[N+](C)(CBr)CCCC(=O)[O-] |
| > 1000 µM | CC(C)[N+](C)(C)NCCC(=O)[O-] |
| 0.81 µM | C[N+](C)(CCCC(=O)[O-])C1CCC1 |
